Tests used:
[1] = tested on: Rattus norvegicus; assay: Toxicity in cholesterol-fed Sprague-Dawley rat assessed as total T4 level at 150 mg/kg/day, po qd for 1 week measured 3 to 6 hrs post last dose (reference value: 3.8 +/- 0.9 ug/dl); format: organism-based; parameters: route oral; conditions: in vivo
[2] = tested on: Rattus norvegicus; assay: Toxicity in cholesterol-fed Sprague-Dawley rat assessed as TSH level at 150 mg/kg/day, po qd for 1 week measured 3 to 6 hrs post last dose (reference value: 3.0 +/- 1.0 uIU/ml); format: organism-based; parameters: route oral; conditions: in vivo
[3] = tested on: Rattus norvegicus; assay: Toxicity in cholesterol-fed Sprague-Dawley rat assessed as heart weight at 150 mg/kg/day, po qd for 1 week measured 3 to 6 hrs post last dose (reference value: 1.14 +/- 0.12 g); format: organism-based; parameters: route oral; conditions: in vivo
[4] = tested on: Rattus norvegicus; assay: Toxicity in cholesterol-fed Sprague-Dawley rat assessed as heart rate at 150 mg/kg/day, po qd for 1 week measured 3 to 6 hrs post last dose (reference value: 383.0 +/- 26.7 bpm); format: organism-based; parameters: route oral; conditions: in vivo
[5] = tested on: Rattus norvegicus; assay: Toxicity in cholesterol-fed Sprague-Dawley rat assessed as total T4 level at 6 mg/kg/day, po qd for 1 week measured 3 to 6 hrs post last dose (reference value: 3.8 +/- 0.9 ug/dl); format: organism-based; parameters: route oral; conditions: in vivo
[6] = tested on: Rattus norvegicus; assay: Toxicity in cholesterol-fed Sprague-Dawley rat assessed as TSH level at 6 mg/kg/day, po qd for 1 week measured 3 to 6 hrs post last dose (reference value: 3.0 +/- 1.0 uIU/ml); format: organism-based; parameters: route oral; conditions: in vivo
[7] = tested on: Rattus norvegicus; assay: Toxicity in cholesterol-fed Sprague-Dawley rat assessed as heart weight at 6 mg/kg/day, po qd for 1 week measured 3 to 6 hrs post last dose (reference value: 1.14 +/- 0.12 g); format: organism-based; parameters: route oral; conditions: in vivo
[8] = tested on: Rattus norvegicus; assay: Toxicity in cholesterol-fed Sprague-Dawley rat assessed as heart rate at 6 mg/kg/day, po qd for 1 week measured 3 to 6 hrs post last dose (reference value: 383.0 +/- 26.7 bpm); format: organism-based; parameters: route oral; conditions: in vivo
[9] = tested on: Rattus norvegicus; assay: Reduction in plasma triglyceride level in cholesterol-fed Sprague-Dawley rat at 6 mg/kg/day, po qd for 1 week measured 3 to 6 hrs post last dose (reference value: 62 +/- 25 mg/dl); format: functional
[10] = tested on: Rattus norvegicus; assay: Reduction in plasma HDL-cholesterol in cholesterol-fed Sprague-Dawley rat at 6 mg/kg/day, po qd for 1 week measured 3 to 6 hrs post last dose (reference value: 22 +/- 6 mg/dl); format: functional
[11] = tested on: Rattus norvegicus; assay: Reduction in plasma free cholesterol in cholesterol-fed Sprague-Dawley rat at 6 mg/kg/day, po qd for 1 week measured 3 to 6 hrs post last dose (reference value: 36 +/- 9 mg/dl); format: functional
[12] = tested on: Rattus norvegicus; assay: Reduction in plasma LDL-cholesterol in cholesterol-fed Sprague-Dawley rat at 6 mg/kg/day, po qd for 1 week measured 3 to 6 hrs post last dose (reference value: 51 +/- 15 mg/dl); format: functional
[13] = tested on: Rattus norvegicus; assay: Reduction in plasma total cholesterol in cholesterol-fed Sprague-Dawley rat at 6 mg/kg/day, po qd for 1 week measured 3 to 6 hrs post last dose (reference value: 190 +/- 49 mg/dl); format: functional
[14] = tested on: HepG2; assay: Selectivity ratio of EC50 for human recombinant transfected in human HepG2 cells to EC50 for human recombinant TRbeta1 transfected in human HepG2; format: cell-based
[15] = tested on: CV-1; assay: Selectivity ratio of EC50 for human recombinant transfected in CV-1 cells to EC50 for human recombinant TRbeta1 transfected in CV-1 cells; format: cell-based
Method in brief: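 CV-1 monkey kidney cells grown in DMEM with 10% FBS for 24 h at 37 °C and 5% CO2. Transfected (FuGENE) with hTRα1 or hTRβ1 plus a SEAP reporter for 24 h, then exposed to T3 or test compound for 8-10 h. SEAP was read as A405 of p-nitrophenol (pH 9.8, 30 min, RT). EC50 was set against T3 max = 100%; mean of four experiments; α/β ratio of EC50s.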

[16] = target: T1, Thyroid hormone receptor beta (Homo sapiens, UniProt P10828); assay: Agonist activity at human recombinant TRbeta1 transfected in human HepG2 cells after 8 to 10 hrs by alkaline phosphatase reporter gene assay; format: cell-based
T1 sequence (P10828 whole entry): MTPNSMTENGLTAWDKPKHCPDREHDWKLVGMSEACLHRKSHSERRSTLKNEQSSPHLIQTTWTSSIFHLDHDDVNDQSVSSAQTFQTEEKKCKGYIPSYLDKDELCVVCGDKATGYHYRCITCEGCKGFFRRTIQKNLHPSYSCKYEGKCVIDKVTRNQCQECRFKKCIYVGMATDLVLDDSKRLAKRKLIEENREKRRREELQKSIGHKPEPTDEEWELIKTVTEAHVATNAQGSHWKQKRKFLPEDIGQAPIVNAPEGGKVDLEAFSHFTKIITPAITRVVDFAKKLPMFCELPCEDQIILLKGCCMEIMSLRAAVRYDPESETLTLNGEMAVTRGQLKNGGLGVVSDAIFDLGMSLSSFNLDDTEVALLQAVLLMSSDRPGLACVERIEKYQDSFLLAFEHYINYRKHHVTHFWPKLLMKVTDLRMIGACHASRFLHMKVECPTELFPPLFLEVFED

[17] = target: T1, Thyroid hormone receptor beta; assay: Agonist activity at human recombinant TRbeta1 transfected in CV-1 cells after 8 to 10 hrs by alkaline phosphatase reporter gene assay; format: cell-based
[18] = target: T1, Thyroid hormone receptor beta; assay: Displacement of [125I]-Triiodothyronine from human recombinant TRbeta1 ligand binding domain after 2 to 3 hrs by beta counting
[19] = target: T2, Thyroid hormone receptor alpha (Homo sapiens, UniProt P10827); assay: Displacement of [125I]-Triiodothyronine from human recombinant TRalpha1 ligand binding domain after 2 to 3 hrs by beta counting
T2 sequence (P10827 whole entry): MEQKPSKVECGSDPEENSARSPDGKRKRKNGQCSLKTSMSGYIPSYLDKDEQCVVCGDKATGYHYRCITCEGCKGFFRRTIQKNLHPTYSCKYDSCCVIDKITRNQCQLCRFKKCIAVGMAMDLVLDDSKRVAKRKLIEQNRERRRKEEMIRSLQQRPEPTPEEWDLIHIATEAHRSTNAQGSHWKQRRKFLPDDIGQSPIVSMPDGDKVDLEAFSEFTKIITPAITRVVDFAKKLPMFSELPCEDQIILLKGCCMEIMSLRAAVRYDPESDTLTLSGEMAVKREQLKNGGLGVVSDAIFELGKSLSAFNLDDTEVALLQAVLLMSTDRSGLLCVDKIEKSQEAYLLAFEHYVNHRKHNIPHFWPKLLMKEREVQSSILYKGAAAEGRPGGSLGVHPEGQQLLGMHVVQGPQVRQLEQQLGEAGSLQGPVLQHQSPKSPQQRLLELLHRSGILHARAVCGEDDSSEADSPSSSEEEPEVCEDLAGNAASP

- EC50 [16]: 1300 nM
- EC50 [17]: 3.1 µM
- IC50 [18]: 240 nM
- IC50 [19]: 5.2 µM
SMILES: Cc1ccc(NC(=O)CC(=O)O)c2ccn(Cc3ccc(O)c(C(C)C)c3)c12
- Activity [1]: 1.9 µg/dL
- Activity [2]: 1.3 uIU/ml
- Activity [3]: 1.18 g
- Activity [4]: 424.3 bpm
- Activity [5]: 2.4 µg/dL
- Activity [6]: 2.7 uIU/ml
- Activity [7]: 1.12 g
- Activity [8]: 401.8 bpm
- Activity [9]: 27 mg/dL
- Activity [10]: 20 mg/dL
- Activity [11]: 15 mg/dL
- Activity [12]: 20 mg/dL
- Activity [13]: 94 mg/dL
- Ratio EC50 [14]: 7.2
- Ratio EC50 [15]: 3.4

Source: ChEMBL document CHEMBL3124871, “Synthesis and pharmacological characterization of 1-benzyl-4-aminoindole-based thyroid hormone receptor β agonists” (Bioorg Med Chem, 2014)
